Results on 33 compounds are retold here after ChEMBL document CHEMBL3045582, “Chemical synthesis, in vitro acetohydroxyacid synthase (AHAS) inhibition, herbicidal activity, and computational studies of isatin derivatives” (2011).

The subject of assay [1] is Brassica rapa subsp. oleifera. The assay can be described thus: Inhibition of Brassica rapa subsp. oleifera root growth at 10 mg/L. In kind it is functional.
Assay [2] has as its target T1, Acetolactate synthase, chloroplastic (Arabidopsis thaliana) (UniProt P17597).
T1 sequence (whole entry): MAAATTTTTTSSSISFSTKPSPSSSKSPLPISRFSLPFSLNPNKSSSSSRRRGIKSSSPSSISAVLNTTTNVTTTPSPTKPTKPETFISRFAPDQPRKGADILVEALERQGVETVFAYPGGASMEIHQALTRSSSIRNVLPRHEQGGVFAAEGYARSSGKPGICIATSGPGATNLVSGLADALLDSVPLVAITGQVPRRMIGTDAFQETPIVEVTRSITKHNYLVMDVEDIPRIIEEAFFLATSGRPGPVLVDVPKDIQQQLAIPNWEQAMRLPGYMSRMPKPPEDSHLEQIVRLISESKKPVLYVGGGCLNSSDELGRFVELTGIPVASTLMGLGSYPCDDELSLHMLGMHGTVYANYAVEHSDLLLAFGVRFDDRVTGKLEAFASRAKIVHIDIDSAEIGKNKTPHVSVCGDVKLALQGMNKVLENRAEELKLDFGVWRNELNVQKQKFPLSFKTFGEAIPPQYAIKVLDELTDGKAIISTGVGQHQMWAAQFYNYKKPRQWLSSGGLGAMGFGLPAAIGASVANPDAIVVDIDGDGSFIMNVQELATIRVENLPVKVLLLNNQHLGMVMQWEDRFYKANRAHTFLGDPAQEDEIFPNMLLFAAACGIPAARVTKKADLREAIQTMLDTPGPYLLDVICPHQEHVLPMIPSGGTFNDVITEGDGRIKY
As to the kind of experiment: Inhibition of Arabidopsis thaliana AHAS at 100 mg/L colorimetric assay. The essentials: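 Expressed and purified A. thaliana AHAS tested at a single concentration of 100 mg L-1. Enzyme activity was read by a colorimetric method described earlier, and the result is given as percent inhibition of AtAHAS activity.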

Assay [3] concerns Brassica rapa subsp. oleifera. The assay can be described thus: Inhibition of Brassica rapa subsp. oleifera at 100 mg/L. In kind it is functional. The essentials:
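Rape (Brassica campestris L.) root growth assay, per the group's earlier published method; compound tested at 100 mg L-1; read-out is root length inhibition (%); monosulfuron used as reference herbicide.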

By inhibition is commonly meant how much of the control response was suppressed. As for `Cc1ccc2c(c1)C(=O)C(=O)N2C`, at 10 µg/mL the inhibition in assay [1] was 14%. The inhibition in assay [2] came out at 75%. This compound also displayed an inhibition at 100 µg/mL in assay [3] of 26%.
In turn, `Cc1nc(C)c(C(=O)N/N=C2\C(=O)Nc3ccccc32)s1` had an inhibition at 10 µg/mL in assay [1] of 0%. The inhibition in assay [2] turned out to be 30%. The compound also yielded an inhibition at 100 µg/mL in assay [3] of 21%.
The like results for `O=C1Nc2c(I)cccc2/C1=N/NC(=O)c1cccc(F)c1` were, in that order, 51%, 75% and 81%.
The like results for `CN1C(=O)C(=O)c2cc(Cl)ccc21` were, in that order, 20%, 60% and 53%.
The compound `O=C1Nc2ccccc2C1=O` [ISATIN] gave an inhibition at 10 µg/mL in assay [1] of 24%. This compound also displayed an inhibition in assay [2] of 70%. For the same compound, 100 µg/mL produced 52% inhibition in assay [3].
Regarding `O=C1Nc2c(I)cccc2/C1=N/NC(=O)c1ccccc1O`, in assay [1], 10 µg/mL produced 0% inhibition. Further, in assay [2], the inhibition was determined as 95%. The same compound came in with an inhibition at 100 µg/mL in assay [3] of 25%.
In turn, `CN1C(=O)C(=O)c2cccc(Cl)c21` yielded an inhibition at 10 µg/mL in assay [1] of 31%. Moreover, in assay [2], the inhibition was 80%. The compound also registered an inhibition at 100 µg/mL in assay [3] of 59%.
In the same order, the values of `Cc1cc(Cl)cc2c1NC(=O)C2=O` are 10%, 65% and 65%.
`O=C(N/N=C1\C(=O)N(Cc2ccc(F)cc2)c2ccccc21)c1ccccc1` registered an inhibition at 10 µg/mL in assay [1] of 0%. This compound also displayed an inhibition in assay [2] of 80%. Also, testing at 100 µg/mL in assay [3] gave an inhibition of 15%.
For `O=C(N/N=C1\C(=O)N(Cc2cccc(F)c2)c2ccccc21)c1ccccc1`, the inhibition at 10 µg/mL in assay [1] was determined as 0%. In assay [2], this compound displayed an inhibition of 95%. Besides, at 100 µg/mL the inhibition in assay [3] was 40%.
The like results for `N#Cc1ccc(CN2C(=O)/C(=N\NC(=O)c3ccccc3)c3ccccc32)cc1` were, in that order, 2%, 20% and 48%.
In the same order, the values of `CN1C(=O)C(=O)c2ccccc21` are 7%, 50% and 24%.
With `O=C1Nc2ccc(S(=O)(=O)O)cc2C1=O`, the inhibition at 10 µg/mL in assay [1] came out at 4%. Further, in assay [2], the inhibition was 10%. This compound also registered an inhibition at 100 µg/mL in assay [3] of 18%.
As to `O=C1Nc2ccc(I)cc2C1=O` [5-IODOISATIN], testing at 10 µg/mL in assay [1] gave an inhibition of 31%. In assay [2], this compound came in with an inhibition of 70%. The compound also gave an inhibition at 100 µg/mL in assay [3] of 92%.
`Cc1ccnc(NC(=O)NS(=O)(=O)c2ccccc2C(=O)O)n1` [MONOSULFURON] had an inhibition at 10 µg/mL in assay [1] of 64%. This compound came in with an inhibition in assay [2] of 90%. Moreover, testing at 100 µg/mL in assay [3] gave an inhibition of 78%.
The compound `O=C1Nc2c(Br)cccc2/C1=N/NC(=O)c1ccccc1F` registered an inhibition at 10 µg/mL in assay [1] of 14%. The compound further gave an inhibition in assay [2] of 95%. In assay [3], the inhibition at 100 µg/mL came to 39%.
The compound `O=C1Nc2ccccc2/C1=N/O` returned an inhibition at 10 µg/mL in assay [1] of 0%. The compound further registered an inhibition in assay [2] of 45%. In assay [3], this compound returned an inhibition at 100 µg/mL of 55%.
`CC(C)(C)c1ccc(CN2C(=O)/C(=N\NC(=O)c3ccccc3)c3ccccc32)cc1` displayed an inhibition at 10 µg/mL in assay [1] of 0%. In assay [2], this compound showed an inhibition of 60%. In assay [3], this compound had an inhibition at 100 µg/mL of 15%.
Consider `O=C1Nc2ccc(C(F)(F)F)cc2C1=O`, for which at 10 µg/mL the inhibition in assay [1] was 27%. In addition, the inhibition in assay [2] turned out to be 60%. Moreover, the inhibition at 100 µg/mL in assay [3] amounted to 93%.
In the case of `CN1C(=O)C(=O)c2cc(I)ccc21`, the inhibition at 10 µg/mL in assay [1] is 13%. Also, the inhibition in assay [2] was 60%. Further, the inhibition at 100 µg/mL in assay [3] was 27%.
The like results for `Cc1ccc2c(c1)C(=O)C(=O)N2` were, in that order, 13%, 50% and 80%.
With `COc1ccc2c(c1)C(=O)C(=O)N2` [5-METHOXYISATIN], in assay [1], 10 µg/mL produced 20% inhibition. In addition, in assay [2], the inhibition was found to be 60%. This compound displayed an inhibition at 100 µg/mL in assay [3] of 30%.
In assay [1], `O=C1Nc2ccc([N+](=O)[O-])cc2C1=O` [5-NITROISATIN] showed an inhibition at 10 µg/mL of 7%. This compound also registered an inhibition in assay [2] of 60%. Further, the inhibition at 100 µg/mL in assay [3] came out at 82%.
The like results for `O=C1Nc2ccc(F)cc2C1=O` [5-FLUOROISATIN] were, in that order, 52%, 65% and 88%.
As for `O=C1Nc2ccc(Cl)cc2C1=O`, in assay [1], 10 µg/mL produced 28% inhibition. In assay [2], this compound yielded an inhibition of 55%. Further, the inhibition at 100 µg/mL in assay [3] worked out at 95%.
For `CN1C(=O)C(=O)c2cc([N+](=O)[O-])ccc21`, the inhibition at 10 µg/mL in assay [1] was 2%. Moreover, the inhibition in assay [2] turned out to be 25%. Besides, 100 µg/mL produced 33% inhibition in assay [3].
For `O=C1Nc2ccccc2/C1=N/Nc1ncccc1Cl`, the inhibition at 10 µg/mL in assay [1] came out at 0%. In assay [2], this compound displayed an inhibition of 70%. Testing at 100 µg/mL in assay [3] gave an inhibition of 19%.
Compound `O=C1Nc2c(Cl)cccc2C1=O` gave an inhibition at 10 µg/mL in assay [1] of 51%. This compound also came in with an inhibition in assay [2] of 70%. In assay [3], this compound came in with an inhibition at 100 µg/mL of 83%.
In assay [1], `O=C1Nc2c(Br)cccc2/C1=N/NC(=O)c1cccc(F)c1` showed an inhibition at 10 µg/mL of 0%. Moreover, the inhibition in assay [2] was 60%. In assay [3], testing at 100 µg/mL gave an inhibition of 16%.
In the same order, the values of `CN1C(=O)C(=O)c2cc(F)ccc21` are 19%, 60% and 59%.
In assay [1], `Cc1cc(C)n(CC(=O)N/N=C2\C(=O)Nc3ccccc32)n1` displayed an inhibition at 10 µg/mL of 0%. For the same compound, the inhibition in assay [2] is 35%. Besides, in assay [3], 100 µg/mL produced 27% inhibition.
Compound `Cc1ccccc1CN1C(=O)/C(=N\NC(=O)c2ccccc2)c2ccccc21` showed an inhibition at 10 µg/mL in assay [1] of 0%. In addition, the inhibition in assay [2] worked out at 50%. Testing at 100 µg/mL in assay [3] gave an inhibition of 0%.
Compound `O=C(N/N=C1\C(=O)N(Cc2ccc(Cl)cc2Cl)c2ccccc21)c1ccccc1` gave an inhibition at 10 µg/mL in assay [1] of 0%. Besides, the inhibition in assay [2] turned out to be 50%. In assay [3], the inhibition at 100 µg/mL was 6%.
